Source: ChEMBL document CHEMBL1145781, “Synthesis and structure-activity relationships of 5-amino-6-fluoro-1-[(1R,2S)-2-fluorocyclopropan-1-yl]-8-methylquinolonecarboxylic acid antibacterials having fluorinated 7-[(3R)-3-(1-aminocyclopropan-1-yl)pyrrolidin-1-yl] substituents” (J Med Chem, 2003)
Values after ≈ are worked out from the molar mass of the structure shown. *1 amine or outer side, *2 acyl side, *3 side chain or, on linkers, in order; H or OH if unused. Where a SMILES comes first, the peptide text is derived from it. Bridges are numbered along the chain shown (N, C = ends). [ ]: non-standard residue; d: D form. The star is where a group is joined. X1 = O=C1C[C@@H](C(=O)[*:2])N([*:1])C[C@H]1CS[C@@H]1CN2CCC1CC2; NMePhe(4-NMe2) = CN[C@@H](Cc1ccc(N(C)C)cc1)C(=O)O; Picolinoyl(3-OH) = O=C(c1ncccc1O)*; Phg = N[C@H](C(=O)O)c1ccccc1; dAbu = CC[C@@H](N)C(=O)O

Legend:
Assay type in all cases: functional
Streptococcus pneumoniae [1] = assay: Antibacterial activity was determined against clinically isolated penicillin resistant Streptococcus pneumoniae (PRSP) strains (50 strains)
Streptococcus mitis = assay: Antibacterial activity was determined against Streptococcus mitis IID685 strain after incubation at 37 degrees C for 18 h
Enterococcus faecalis = assay: Antibacterial activity was determined against Enterococcus faecalis ATCC 19433 strain after incubation at 37 degrees C for 18 h; settings: ATCC 19433, 18 h
[2] = test system: Staphylococcus epidermidis; assay: Antibacterial activity was determined against Staphylococcus epidermis 56500 strain after incubation at 37 degrees C for 18 h
Enterococcus sp. [3] = assay: Antibacterial activity was determined against clinically isolated vancomycin-B resistant enterococci (VRE) strains (10 strains)
Pseudomonas aeruginosa = assay: Antibacterial activity was determined against Pseudomonas aeruginosa PAO1 strain after incubation at 37 degrees C for 18 h
Escherichia coli = assay: Antibacterial activity was determined against Escherichia coli NIHJ strain after incubation at 37 degrees C for 18 h
Streptococcus pyogenes = assay: Antibacterial activity was determined against Streptococcus pyogenes G-36 strain after incubation at 37 degrees C for 18 h
Staphylococcus aureus [4] = assay: Antibacterial activity was determined against Staphylococcus aureus FDA 209-P strain after incubation at 37 degrees C for 18 h
Staphylococcus aureus [5] = assay: Antibacterial activity was determined against clinically isolated Levofloxacin-methicillin resistant Staphylococcus aureus (LVFX-r MRSA) strains (74 strains)
Enterococcus sp. [6] = assay: Antibacterial activity was determined against clinically isolated vancomycin-A resistant enterococci (VRE) strains (33 strains)
Streptococcus pneumoniae [7] = assay: Antibacterial activity was determined against Streptococcus pneumoniae J-24 strain after incubation at 37 degrees C for 18 h
Klebsiella pneumoniae = assay: Antibacterial activity was determined against Klebsiella pneumoniae type II strain after incubation at 37 degrees C for 18 h
Enterococcus sp. [8] = assay: Antibacterial activity was determined against clinically isolated vancomycin-A resistant Enterococci (VRE) strains (33 strains)
Summary of the method: (§1)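 Twofold broth microdilution in Mueller–Hinton broth, inoculum about 10^5 CFU per well. Plates incubated 18 h at 37 °C. MIC taken as the lowest concentration preventing visible growth. Organisms were clinical resistant Gram-positive isolates.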

Enterococcus sp. [9] = assay: Antibacterial activity was determined against clinically isolated vancomycin-B resistant Enterococci (VRE) strains (10 strains); summary of the method: as §1
Staphylococcus aureus [10] = assay: Antibacterial activity was determined against clinically isolated Levofloxacin-methicillin resistant Staphylococcus aureus (LVFX-r MRSA) strains (74 strains); Range= 0.5-128 ug/mL; summary of the method: as §1
Streptococcus pneumoniae [11] = assay: Antibacterial activity was determined against clinically isolated penicillin resistant Streptococcus pneumoniae (PRSP) strains (50 strains); Range= 1-4

Compound	MIC50 (Streptococcus pneumoniae [1]) [µg/mL]	MIC90 (Streptococcus pneumoniae [1]) [µg/mL]	MIC (Streptococcus mitis) [µg/mL]	MIC (Enterococcus faecalis) [µg/mL]	MIC [2] [µg/mL]	MIC50 (Enterococcus sp. [3]) [µg/mL]	MIC90 (Enterococcus sp. [3]) [µg/mL]	MIC (Pseudomonas aeruginosa) [µg/mL]	MIC (Escherichia coli) [ng/mL]	MIC (Streptococcus pyogenes) [µg/mL]	MIC (Staphylococcus aureus [4]) [µg/mL]	MIC50 (Staphylococcus aureus [5]) [µg/mL]	MIC90 (Staphylococcus aureus [5]) [µg/mL]	MIC50 (Enterococcus sp. [6]) [µg/mL]	MIC90 (Enterococcus sp. [6]) [µg/mL]	MIC (Streptococcus pneumoniae [7]) [µg/mL]	MIC (Klebsiella pneumoniae) [µg/mL]	further results
COc1c(N2CCNC(C)C2)c(F)cc2c(=O)c(C(=O)O)cn(C3CC3)c12 (stereo unspecified) [GATIFLOXACIN]	0.25 (≈ 0.666 µM)	0.25 (≈ 0.666 µM)	0.2 (≈ 0.533 µM)	0.39 (≈ 1.04 µM)	0.2 (≈ 0.533 µM)	2 (≈ 5.33 µM)	16 (≈ 42.6 µM)	0.39 (≈ 1.04 µM)	6 (≈ 0.016 µM)	0.39 (≈ 1.04 µM)	0.05 (≈ 0.133 µM)	4 (≈ 10.7 µM)	32 (≈ 85.2 µM)	16 (≈ 42.6 µM)	32 (≈ 85.2 µM)	0.2 (≈ 0.533 µM)	0.05 (≈ 0.133 µM)	
CO/N=C1\CN(c2nc3c(cc2F)c(=O)c(C(=O)O)cn3C2CC2)CC1CN (stereo unspecified) [GEMIFLOXACIN]	0.03 (≈ 0.077 µM)	0.06 (≈ 0.154 µM)										2 (≈ 5.14 µM)	32 (≈ 82.2 µM)					MIC50 (Enterococcus sp. [8]): 4 µg/mL (≈ 10.3 µM); MIC90 (Enterococcus sp. [8]): 32 µg/mL (≈ 82.2 µM); MIC50 (Enterococcus sp. [9]): 1 µg/mL (≈ 2.57 µM); MIC90 (Enterococcus sp. [9]): 2 µg/mL (≈ 5.14 µM)
C[C@H]1COc2c(N3CCN(C)CC3)c(F)cc3c(=O)c(C(=O)O)cn1c23.C[C@H]1COc2c(N3CCN(C)CC3)c(F)cc3c(=O)c(C(=O)O)cn1c23.O [LEVOFLOXACIN]																		MIC (Staphylococcus aureus [10]): 128 µg/mL
COc1c(N2C[C@@H]3CCCN[C@@H]3C2)c(F)cc2c(=O)c(C(=O)O)cn(C3CC3)c12 [MOXIFLOXACIN]			0.1 (≈ 0.249 µM)	0.2 (≈ 0.498 µM)	0.1 (≈ 0.249 µM)			0.2 (≈ 0.498 µM)	≤ 3	0.2 (≈ 0.498 µM)	0.013 (≈ 0.0324 µM)					0.025 (≈ 0.0623 µM)	0.025 (≈ 0.0623 µM)	
CC1(C)S[C@@H]2[C@H](NC(=O)Cc3ccccc3)C(=O)N2[C@H]1C(=O)O [PENICILLIN G]																		MIC (Streptococcus pneumoniae [11]): 4 µg/mL (≈ 12 µM)
CCN(CC)CCS(=O)(=O)[C@@H]1CCN2C(=O)c3coc(n3)CC(=O)C[C@H](O)/C=C(C)/C=C/CNC(=O)/C=C/[C@@H](C)[C@@H](C(C)C)OC(=O)[C@@H]12.CC[C@H]1NC(=O)[C@@H](NC(=O)c2ncccc2O)[C@@H](C)OC(=O)[C@H](c2ccccc2)NC(=O)[C@@H]2CC(=O)[C@H](CS[C@@H]3CN4CCC3CC4)CN2C(=O)[C@H](Cc2ccc(N(C)C)cc2)N(C)C(=O)[C@@H]2CCCN2C1=O [QUINUPRISTIN/DALFOPRISTIN] ({Picolinoyl(3-OH)}-T[dAbu]P[NMePhe(4-NMe2)][X1][Phg]; ester 1-C)	1	1				0.5	8					0.5	0.5	0.5	8			
N[C@@H]1[C@H]2CN(c3nc4c(cc3F)c(=O)c(C(=O)O)cn4-c3ccc(F)cc3F)C[C@@H]12 [TROVAFLOXACIN]			0.1 (≈ 0.24 µM)	0.2 (≈ 0.48 µM)	0.05 (≈ 0.12 µM)			0.2 (≈ 0.48 µM)	≤ 3	0.2 (≈ 0.48 µM)	0.013 (≈ 0.0312 µM)					0.05 (≈ 0.12 µM)	0.025 (≈ 0.06 µM)	
CN[C@H](CC(C)C)C(=O)N[C@H]1C(=O)N[C@@H](CC(N)=O)C(=O)N[C@H]2C(=O)N[C@H]3C(=O)N[C@H](C(=O)N[C@H](C(=O)O)c4cc(O)cc(O)c4-c4cc3ccc4O)[C@H](O)c3ccc(c(Cl)c3)Oc3cc2cc(c3O[C@@H]2O[C@H](CO)[C@@H](O)[C@H](O)[C@H]2O[C@H]2C[C@](C)(N)[C@H](O)[C@H](C)O2)Oc2ccc(cc2Cl)[C@H]1O [VANCOMYCIN]	0.5 (≈ 0.345 µM)	0.5 (≈ 0.345 µM)				> 128	> 128					1 (≈ 0.69 µM)	2 (≈ 1.38 µM)	> 128	> 128			
